Experimental data from publication PMC5088453 (ACS Omega, 2016).
Like-named read-outs stand apart in the source and are kept apart here.

Assays:
[1] = at 10 min, 25 mg/kg; ref 39 (Gooyit et al.); cited from earlier work
[2] = type: in vivo, C57Bl/6J mice; settings: for FruArg concentration in plasma: mice, i.p. 2.5 μL/g BW of 40 mM FruArg
How it was run: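 In male C57Bl/6J mice (8 weeks; i.p. 40 mM; n = 3 per time), terminal heparinized blood was taken by cardiac puncture at 15, 30, 60 and 180 min. Plasma was stored at −80 °C. Samples (25 μL plasma plus L-lysine-d8 internal standard) went through phospholipid-removal SPE, then C18 UPLC–MS/MS MRM. Quantitation used a plasma-matrix calibration with 1/x2 weighting. PK parameters came from a fit of the concentration–time curve.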

[3] = type: in vivo, C57Bl/6J mice; settings: mice, i.p. 40 mM, 2.5 μL/g BW, 15 min; cerebellum, cortex, striatum, hippocampus
How it was run: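 Male C57Bl/6J mice, 8 weeks old, n = 3, given 40 mM test compound i.p. Brains were saline-perfused, dissected into regions, flash-frozen and stored at −80 °C. Tissue was homogenized in 3 vol water, then centrifuged 20 min at 4 °C. Supernatant (50 μL) was spiked with L-lysine-d8 internal standard and cleaned by phospholipid-removal SPE. Read-out: C18 UPLC–ESI–MS/MS (MRM), expressed as pmol/mg tissue, mean ± SE.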

[4] = Stability of the FruArg stock solution; type: physicochemical; settings: 200 mM hydroacetate salt in double-distilled water, at 4 °C
[5] = tested on: lipopolysaccharide-induced mouse BV-2 microglial cells; settings: lipopolysaccharide-induced BV-2 cells, concentration-dependent; cited from earlier work
[6] = tested on: mouse BV-2 microglial cells; settings: cited from earlier work
[7] = mice plasma, i.p. 40 mM, 2.5 μL/g BW

Row | Compound | concentration in the brain tissue [1] [pmol/mg] | clearance (Cl) [2, 7] | elimination rate (k) [2, 7] | half-life (t1/2) [2, 7] [min] | volume distribution (VD) [2, 7] | AUC0→∞ ([2]; mice plasma, i.p. 40 mM, 2.5 μL/g BW, extrapolated to infinity) [µM·min] | clearance (Cl) ([2]; mice plasma, i.p. 40 mM, 2.5 μL/g BW, unit as in Table 2) | FruArg concentration in plasma ([2]; 15 min, average n = 3 ± SE) [µM] | FruArg concentration in plasma ([2]; 30 min, average n = 3 ± SE) [µM] | FruArg concentration in plasma ([2]; 60 min, average n = 3 ± SE) [µM] | FruArg concentration in plasma ([2]; 180 min, plasma LOQ 1 μM) | FruArg concentration in brain tissue, all four subregions [3] | stability of stock solution [4] | nitric oxide (NO) production [5] | cell viability [6]
1 | O=S(=O)(CC1CS1)c1ccc(Oc2ccccc2)cc1 (stereo not drawn) [SB-3CT] | 5.0 ± 0.8 | – | – | – | – | – | – | – | – | – | – | – | – | – | –
2 | N=C(N)NCCC[C@H](NCC(=O)[C@@H](O)[C@H](O)[C@H](O)CO)C(=O)O [FruArg, N-α-(1-deoxy-D-fructos-1-yl)-L-arginine] | – | 1.8 × 10^–4 L·min | 6.91 × 10^–2 min^–1 | 10.03 | 2.63 × 10^–3 L | 4930 | 1.8 × 10^–4 L·min^–1 | 111 ± 3 | 33 ± 9 | 5 ± 2 | below the LOQ | 4–7 pmol/mg tissue | at least 6 months | suppressing nitric oxide (NO) production | without affecting the cell viability
